M1 antagonist – antagonists of rat M1 muscarinic receptor; Muscarinic acetylcholine receptor M1 (Rattus norvegicus), P08482; CHO-M1 cells, Fluo-4 calcium, ACh EC80 antagonist mode; active compounds read low; B-score at 10 µM; 3.4% of 64,000 active; AID 628, 2007;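 active = calcium fluorescence response, raw or row-and-column corrected B-score, differing from the plate sample mean either way at a set confidence level, mostly lower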
D1 allo mod – D1 CRE-luciferase signal change, two-sided – cell-based, HEK293 D1, dopamine EC30, D1 allosteric modulator project, primary screen; dopamine EC30 potentiation; actives deviate in either direction; B-score at 10 µM; 5.9% of 58,000 active;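 active = luminescence count or its row- and column-corrected plate score outside the 99.7% band of the plate's sample wells, on either side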
S1P1 ag pot – S1P1 agonists and agonism potentiators, primary screen, cell-based, primary and confirmation screens, CRE-bla reporter | S1P1 CRE-bla cells, forskolin, beta-lactamase FRET, potentiator mode; S1P1 agonist co-added at EC20, 2 nM; 100% = saturating reference agonist, 0% = basal | activation, % at 9.5 µM | 0.57% of 56,000 active | AID 449, 2006;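 active = activation above a cutoff set at the mean activation of all tested compounds plus 3 SD, cut at about 54% in these data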;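 also: forskolin at 4 µM as EC80 and the EC20 agonist is SEW2871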
Target sequence (P21453 whole entry, looked up): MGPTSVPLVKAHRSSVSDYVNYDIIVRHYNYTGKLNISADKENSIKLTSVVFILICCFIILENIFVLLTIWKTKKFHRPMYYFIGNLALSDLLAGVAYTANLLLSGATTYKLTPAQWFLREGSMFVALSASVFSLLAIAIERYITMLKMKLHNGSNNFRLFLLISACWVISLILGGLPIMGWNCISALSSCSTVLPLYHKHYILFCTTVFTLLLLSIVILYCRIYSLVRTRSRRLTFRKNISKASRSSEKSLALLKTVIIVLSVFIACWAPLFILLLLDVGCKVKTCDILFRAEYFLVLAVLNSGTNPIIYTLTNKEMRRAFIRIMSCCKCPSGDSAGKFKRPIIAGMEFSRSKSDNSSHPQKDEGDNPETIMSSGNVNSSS
M1 agonist – M1 muscarinic receptor agonists, primary screen, CHO-M1 cells, Fluo-4 calcium, agonist mode; Fluo-4 calcium fluorescence; active compounds read high; B-score at 10 µM; 3% of 64,000 active; AID 626, 2007;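 active = fluorescence rise, raw or as B-score row- and column-corrected plate score, outside the 99.7% band of its plate's samples, either direction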
S1P3 ag – human S1P3 receptor agonists, primary screen, cell-based, primary and confirmation, NFAT-BLA reporter | Sphingosine 1-phosphate receptor 3 (Homo sapiens), Q99500 | S1P3 NFAT-BLA reporter cells, agonism, FRET ratio; relative to 1 µM S1P, basal subtracted | activation, % at 4.5 µM | 0.1% of 60,000 active | AID 373, 2006;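 active = activation above the screen-wide mean plus 3 SD, cut at about 4.5% in these data, passing the limit was not always enough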
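Assay system: stable CHO line with human S1P3, Gα16, NFAT-BLA reporter; Detection: FRET β-lactamase substrate fluorescence, excitation 405 nm, 460/535 nm emission ratio, background-subtracted; Read-out: percent activation versus median 1 µM S1P response, basal-subtracted, per plate; Incubation: cells plated overnight, compound 4 h 37 °C, substrate 2 h RT.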
M1 ag confirm – rat M1 muscarinic receptor agonists, confirmation, CHO-M1 cells, Fluo-4 calcium, duplicate retest; fluorescence change (max-min) at 10 µM; Fluo-4 calcium fluorescence, agonist mode; actives lie on both sides; shares compounds with M1 agonist; 19% of 1,700 active; AID 1488, 2009;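 active = fluorescence change differs from the solvent-only DMSO control mean at a set confidence level in both duplicate runs; inconclusive = differs from solvent-only control mean in just one of two runs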;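 also: an EC20 dose of acetylcholine follows compound addition during the same imaging run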
M4 agonist ctr – agonist activity at rat M4 receptor, confirmation, counter-screen for M1 allosteric modulator project, cell-based, agonist mode; AID 1741, 2009; 9% of 1,700 active; shares compounds with M1 agonist; fluorescence change (max-min) at 10 µM; CHO M4/Gqi5 cells, Fluo-4 calcium fluorescence; actives lie on both sides;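 active = fluorescence change differing from the plate's solvent-only control wells at 99.7% confidence in both duplicates, whether higher or lower; inconclusive = differs from solvent controls in only one of two duplicates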
Large screens that a line does not name were inactive (follow-up assays come after a bar, where shown). Shown are actives, neighbours in structure and some others; about 11% of the full set was active somewhere.

NC1=NC(c2ccc(F)cc2)n2c(nc3ccccc32)N1 (stereo not given)	none
Cc1ccc(/C(C#N)=C\c2cn(C)c3ccccc23)cc1	M1 agonist -2.7 | M1 ag confirm inactive | M4 agonist ctr inactive
CCn1c(SCC(=O)OC2CCCCC2)nnc1-c1ccncc1	none
CCN1CCN(C(=O)c2ccc3c(=O)n(C4CCCC4)c(=S)[nH]c3c2)CC1	M1 agonist 1.4 | M1 ag confirm inactive | M4 agonist ctr inactive
O=C(NCc1cccs1)Nc1ccc2c(c1)OCO2	M1 agonist 3.1 | M1 ag confirm inconclusive | M4 agonist ctr inactive
COc1ccc(OC)c(N/C(C)=C/C(=O)c2ccc(C)o2)c1	M1 agonist 5.9 (no result: S1P1 ag pot) | M1 ag confirm inconclusive | M4 agonist ctr inactive
Cc1ccc(CCNC(=O)C2CCN(C(=O)N(C)C)CC2)cc1	none
C=C(C)C1Cc2c(C)nn(-c3nc(C)cc(C)n3)c2C1 (stereo not given)	none
O=C(CSc1nnc(-c2ccccc2)n1Cc1ccco1)Nc1ccc2c(c1)OCCO2	M1 agonist 3.5 | M1 ag confirm inactive | M4 agonist ctr inactive
CCC(=O)Nc1c(C#N)c2nc3ccccc3nc2n1C1CCCCC1	none
Cc1cccc2cc(CN(Cc3ccc(F)cc3)C(=O)N(C)C)c3nnnn3c12	M1 agonist 6.2 (no result: S1P1 ag pot, S1P3 ag) | M1 ag confirm inconclusive | M4 agonist ctr inactive
O=C(COc1ncnc2ccccc12)NCCCN1CCCC1=O	none
Cc1cc(N)n(-c2ccccc2)n1	none (no result: S1P1 ag pot, S1P3 ag)
C=CCn1c(=O)/c(=C/c2ccc(C)o2)s/c1=C(/C#N)C(=O)c1ccccc1	M1 agonist 12 | M1 ag confirm 86 | M4 agonist ctr 275
CCOC(=O)c1sc2nc(NC(=O)C3CC3)sc2c1C	none
COc1ccc(-n2ccnc2SCC(=O)Nc2ccc(OC)cc2OC)cc1	none
O=C(NC1CCCCC1)C1CCN(S(=O)(=O)N2CCOCC2)CC1	none
O=C(c1cnc(N2CCN(c3ncccn3)CC2)c2ccccc12)N1CCN(c2ncccn2)CC1	M1 agonist 11 | M1 ag confirm inactive | M4 agonist ctr inactive
Cc1noc(C)c1CSCC(=O)OCC(=O)NC1CCCCC1	none (no result: S1P1 ag pot, S1P3 ag)
CC(=O)Nc1ccccc1OCC(=O)c1cc(C)n(Cc2cccs2)c1C	S1P1 ag pot 110, M1 agonist 3.1 (no result: D1 allo mod) | M1 ag confirm inactive | M4 agonist ctr inactive
Nc1nnc(SCc2cccc(C(F)(F)F)c2)s1	M1 agonist 1.6 | M1 ag confirm inactive | M4 agonist ctr inconclusive
CC(C)(C)c1csc(NC(=O)Cn2cnc3ccccc3c2=O)n1	none
O=C(CCn1cccc1)NCc1ccc(Cl)cc1	none
COc1ccc(OC)c2c(C)cc(N3CCCN(C)CC3)nc12	none (no result: D1 allo mod, S1P1 ag pot, S1P3 ag)
COCCNC(=O)C1CCCN(c2ncccn2)C1 (stereo not given)	none
CCN(CC)S(=O)(=O)c1ccc(C(=O)OCn2nnc3ccccc3c2=O)cc1	M1 agonist 6.2 | M1 ag confirm inactive | M4 agonist ctr inconclusive
CC(C)CCNC(=O)CN(Cc1ccc2c(c1)OCO2)C(=O)CCC(=O)Nc1ccccn1	none
COc1cccc(-c2csc(NC(C)=O)n2)c1	none
COCc1cc(C)nc2sc(C(=O)OC)c(N)c12	M1 agonist 4.4 | M1 ag confirm inactive | M4 agonist ctr inactive
CC(C)OCCCNc1ncnc2c1[nH]c1ccccc12	M1 antagonist -4.3, M1 agonist 3.2 | M1 ag confirm inactive | M4 agonist ctr inconclusive
COc1cccc(NC(=O)[C@@H]2CCCN2C(=O)C2CCN(S(=O)(=O)c3ccc(C)cc3)CC2)c1	none
Cc1cc(NC(=O)c2cccc(S(=O)(=O)N3CCCCCC3)c2)n(-c2ccccn2)n1	none
CC(C)NC(=O)c1cnc(N2CCN(c3ccccn3)CC2)c2ccccc12	M1 agonist 5.8 | M1 ag confirm inactive | M4 agonist ctr inactive
CCn1c(C(=O)N2CCC(C(=O)NCCCSC3CCCCC3)CC2)cc2sccc21	M1 agonist 2.5 | M1 ag confirm -19 | M4 agonist ctr inactive
COc1ccc(-c2csc(N(CCCN3CCOCC3)C(=O)c3ccco3)n2)cc1	M1 agonist 8.8 (no result: D1 allo mod) | M1 ag confirm inactive | M4 agonist ctr inactive
COc1ccc(C(=O)/C=C\N2CCOCC2)cc1	none
COc1cccc(-c2nc(NCC3CCCO3)c3ccccc3n2)c1O (stereo not given)	none (no result: D1 allo mod)
COc1cc(C2C(C(=O)c3ccco3)=C(O)C(=O)N2CCc2ccccc2)ccc1O (stereo not given)	M1 agonist 89 (no result: D1 allo mod, S1P1 ag pot, S1P3 ag) | M1 ag confirm inactive | M4 agonist ctr inactive
Cc1noc(C)c1C(=O)NCCCN1CCCC1=O	none
CCCn1c(=S)[nH]c2cc(C(=O)N3CCCC(C(=O)OCC)C3)ccc2c1=O (stereo not given)	M1 agonist 3.3 (no result: S1P1 ag pot, S1P3 ag) | M1 ag confirm inactive | M4 agonist ctr inconclusive
CCOC(=O)CC(/C(C)=N\O)c1ccccc1 (stereo not given)	none (no result: D1 allo mod)
Cc1cc(=O)[nH]c(Nc2ccc(C(=O)OC(C)C)cc2)n1	none
CCOc1ccc(C(=O)Nc2ccc3c(c2)OCCO3)cc1OC	none
Cc1cc2cc(CCNC(=O)c3ccc(Br)o3)c(=O)[nH]c2cc1C	M1 agonist 3.7 | M1 ag confirm inactive | M4 agonist ctr inactive
O=C(COc1nnnc2ccccc12)N1CCCc2ccccc21	none
CC1(C(=O)N(c2ccccc2)C(C(=O)NC2CCCC2)c2ccccn2)CC(=O)N=C2C=CC=CN21 (stereo not given)	none
C=CCn1c(SCC(=O)c2ccc(OC)cc2)nnc1C(C)NC(=O)c1cccs1 (stereo not given)	M1 agonist -2.8 (no result: S1P1 ag pot) | M1 ag confirm inconclusive | M4 agonist ctr inactive
CCc1c(C(C)O)oc2ccc3c(C)cc(=O)oc3c12 (stereo not given)	none (no result: S1P1 ag pot)
CCCCOc1ccc(CNn2c(C)nc3ccccc3c2=O)cc1	none (no result: D1 allo mod)
O=C(NCc1ccco1)c1sc(=S)n2c1[nH]c(=O)c1ccccc12	M1 agonist 12 (no result: S1P1 ag pot, S1P3 ag) | M1 ag confirm inactive | M4 agonist ctr inactive
O=C1c2oc3ccccc3c(=O)c2C(c2ccc(Cl)cc2)N1c1ncccn1 (stereo not given)	none

Assay outcomes deposited in PubChem by several laboratories.
